Blank lines part the entries; values can stand above or below the molecule they belong to.
Legend:
[1] = target: T1, Glucocorticoid receptor (Homo sapiens) (UniProt P04150); assay: Agonist activity at glucocorticoid receptor in HFF assessed as inhibition of IL1-induced IL-6 production after 18 to 24 hrs relative to Dexamethasone; assay type: functional
T1 sequence (whole entry): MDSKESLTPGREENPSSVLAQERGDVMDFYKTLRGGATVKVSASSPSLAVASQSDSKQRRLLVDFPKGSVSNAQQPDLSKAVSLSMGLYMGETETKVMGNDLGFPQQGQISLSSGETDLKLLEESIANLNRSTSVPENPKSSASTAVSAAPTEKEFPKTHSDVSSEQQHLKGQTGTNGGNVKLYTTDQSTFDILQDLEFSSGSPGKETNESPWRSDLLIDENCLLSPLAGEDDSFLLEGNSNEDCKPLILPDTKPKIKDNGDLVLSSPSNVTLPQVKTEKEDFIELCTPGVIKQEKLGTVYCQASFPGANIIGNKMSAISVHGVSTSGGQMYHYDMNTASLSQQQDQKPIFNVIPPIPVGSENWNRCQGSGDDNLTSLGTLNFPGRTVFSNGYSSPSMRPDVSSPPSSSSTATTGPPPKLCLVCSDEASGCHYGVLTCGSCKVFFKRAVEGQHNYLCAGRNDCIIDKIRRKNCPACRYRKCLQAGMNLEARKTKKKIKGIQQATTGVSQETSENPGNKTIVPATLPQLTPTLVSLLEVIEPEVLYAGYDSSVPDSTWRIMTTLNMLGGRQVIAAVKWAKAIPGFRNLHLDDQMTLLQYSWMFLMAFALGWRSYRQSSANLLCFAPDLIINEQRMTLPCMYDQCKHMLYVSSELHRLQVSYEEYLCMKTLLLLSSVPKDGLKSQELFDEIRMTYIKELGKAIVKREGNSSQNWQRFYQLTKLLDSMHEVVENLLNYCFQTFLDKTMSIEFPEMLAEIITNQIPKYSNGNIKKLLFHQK
In short: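 Human foreskin fibroblasts stimulated with IL-1 (1 ng/mL) in the presence of test compound, incubated at 37 °C for 18–24 h. IL-6 in the culture medium was quantified by electrochemiluminescence, DELFIA or ELISA. IC50 and % maximal efficacy were reported.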

Glucocorticoid receptor [2] = target: T2, Glucocorticoid receptor (Homo sapiens, UniProt P04150); assay: Transactivation activity of glucocorticoid receptor in HFF assessed as induction of aromatase activity by measuring beta-estradiol activity after 18 to 24 hrs by ELISA; conditions: read-out: EC50
T2 sequence (P04150 whole entry): T1 sequence (whole entry)

Glucocorticoid receptor [3] = target: T2, Glucocorticoid receptor; assay: Displacement of tetramethylrhodamine-labeled Dexamethasone from human recombinant glucocorticoid receptor expressed in baculovirus infected insect cells by fluorescence polarization assay
[4] = target: T1, Glucocorticoid receptor (Homo sapiens); assay: Agonist activity at glucocorticoid receptor in human HeLa cells transfected with luciferase gene linked to MMTV promoter assessed as luciferase transactivation activity relative to Dexamethasone; assay type: functional, cell-based
In short: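 HeLa cells stably carrying an MMTV-luciferase construct were exposed to compound for 6 h at 37 °C, 5% CO2. Cells were then lysed and luminescence read with a Steady-Glo reagent. EC50 and % maximal efficacy were reported.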

[5] = Volume of distribution at steady state in Sprague-Dawley rat at 2 mg/kg, iv; assay type: ADME, organism-based; design: dose 2 mg/kg, route intravenous; conditions: in vivo, read-out: Vdss
In short: (§1)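 Rat PK: IV dose 2 mg/kg in PEG400/water (70:30); oral dose 30 mg/kg in PEG400/H2O/Tween (80/18/2). Values are the mean of 3 rats.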

[6] = Cmax in Sprague-Dawley rat at 30 mg/kg, po; assay type: ADME, organism-based; design: dose 30 mg/kg, route oral; conditions: in vivo; in short: as §1
[7] = AUC (infinity) in Sprague-Dawley rat at 30 mg/kg, po; assay type: ADME, organism-based; design: dose 30 mg/kg, route oral, time infinity; conditions: plasma; in short: as §1
Mus musculus [8] = assay: Toxicity in B10.R3 mouse collagen-induced arthritis model assessed as change in serum free fatty acids level at 30 mg/kg, po qd for 5 weeks relative to control; assay type: organism-based; design: dose 30 mg/kg, route oral; conditions: in vivo, 840 h
In short: (§2)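 Arthritic B10.RIII CIA mice were dosed orally once daily for 5 weeks. At day 35 they were anesthetized with ketamine (50 mg/kg) and xylazine (15 mg/kg). Body fat was assessed by whole-body density scan. Serum triglycerides were measured by enzymatic kit (Wako L-Type TG-H) and free fatty acids by NEFA-C. Results are expressed as % change versus vehicle and compared by t-test.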

Mus musculus [9] = assay: Toxicity in B10.R3 mouse collagen-induced arthritis model assessed as change in body weight at 30 mg/kg, po qd for 5 weeks relative to control; assay type: organism-based; design: dose 30 mg/kg, route oral; conditions: in vivo, 840 h
Mus musculus [10] = assay: Toxicity in B10.R3 mouse collagen-induced arthritis model assessed as change in serum insulin level at 30 mg/kg, po qd for 5 weeks by ELISA relative to control; assay type: organism-based; design: dose 30 mg/kg, route oral; conditions: in vivo, 840 h
Mus musculus [11] = assay: Antiarthritic activity in B10.R3 mouse collagen-induced arthritis model assessed as AUC of disease progression inhibition at 10 mg/kg, po qd for 5 weeks; assay type: functional; conditions: B10.R3, 840 h
In short: (§3)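 B10.RIII mice immunized with porcine type II collagen plus complete Freund's adjuvant were enrolled at the first signs of arthritis. They were dosed orally once daily for 5 weeks; vehicle was 30% Cremophor RH. All four paws were scored 1–4 (maximum 16 per animal). Disease-score AUCs from 10 mice per group were compared with vehicle by Mann–Whitney test.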

Mus musculus [12] = assay: Toxicity in B10.R3 mouse collagen-induced arthritis model assessed as change in body fat level at 30 mg/kg, po qd for 5 weeks relative to control; assay type: organism-based; design: dose 30 mg/kg, route oral; conditions: in vivo, 840 h; in short: as §2
[13] = Volume of distribution at steady state in B10.R3 mouse at 1 mg/kg, iv; assay type: ADME, organism-based; design: dose 1 mg/kg, route intravenous; conditions: in vivo, read-out: Vdss
In short: (§4)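 Mouse PK: IV dose 1 mg/kg in PEG400/water (70:30); oral dose 30 mg/kg given as a suspension in 30% Cremophor. Values are the mean of 3 mice.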

Homo sapiens = species on record: Homo sapiens; assay: Selectivity ratio of IC50 for human recombinant glucocorticoid receptor to IC50 for human recombinant mineralocorticoid receptor
[14] = Half life in B10.R3 mouse at 1 mg/kg, iv; assay type: ADME, organism-based; design: dose 1 mg/kg, route intravenous; conditions: in vivo; in short: as §4
[15] = Clearance in B10.R3 mouse at 1 mg/kg, iv; assay type: ADME, organism-based; design: dose 1 mg/kg, route intravenous; conditions: in vivo; in short: as §4
[16] = AUC (infinity) in B10.R3 mouse at 30 mg/kg, po; assay type: ADME, organism-based; design: time infinity, dose 30 mg/kg, route oral; conditions: plasma; in short: as §4
Mus musculus [17] = assay: Toxicity in B10.R3 mouse collagen-induced arthritis model assessed as change in serum triglyceride level at 30 mg/kg, po qd for 5 weeks relative to control; assay type: organism-based; design: dose 30 mg/kg, route oral; conditions: in vivo, 840 h; in short: as §2
[18] = Oral bioavailability in Sprague-Dawley rat at 30 mg/kg; assay type: ADME, organism-based; conditions: in vivo; in short: as §1
[19] = Oral bioavailability in B10.R3 mouse at 30 mg/kg; assay type: ADME, organism-based; conditions: in vivo; in short: as §4
Mus musculus [20] = assay: Antiarthritic activity in B10.R3 mouse collagen-induced arthritis model assessed as AUC of disease progression inhibition at 30 mg/kg, po qd for 5 weeks; assay type: functional; conditions: B10.R3, 840 h; in short: as §3
[21] = Clearance in Sprague-Dawley rat at 2 mg/kg, iv; assay type: ADME, organism-based; design: dose 2 mg/kg, route intravenous; conditions: in vivo; in short: as §1
[22] = Cmax in B10.R3 mouse at 30 mg/kg, po; assay type: ADME, organism-based; design: dose 30 mg/kg, route oral; conditions: in vivo; in short: as §4
Mus musculus [23] = assay: Antiinflammatory activity in po dosed mouse plasma assessed as inhibition of LPS-induced TNFalpha production administered 1 hr before LPS challenge measured after 1 hr; assay type: functional
In short: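 Mice received compound orally in Cremophor RH 1 h before LPS challenge. Plasma TNF-α was measured 1 h after challenge. n = 8 per group; doses were 3 and 10 mg/kg.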

Glucocorticoid receptor [24] = target: T2, Glucocorticoid receptor; assay: Agonist activity at glucocorticoid receptor in human HeLa cells transfected with luciferase gene linked to MMTV promoter assessed as luciferase transactivation activity; assay type: functional, cell-based

Efficacy [1]: 87% | EC50 (Glucocorticoid receptor [2]): 18 nM | IC50 (Glucocorticoid receptor [3]): 10 nM
Compound: COc1ccc(F)cc1C(C)(C)C[C@@](O)(Cc1cc2ccccc2[nH]1)C(F)(F)F

Efficacy [4]: 10% | Vd [5]: 7.7 L/kg | Cmax [6]: 955 ng/mL | AUC(0-inf) [7]: 4850 ng·h/mL | Efficacy [1]: 88% | Vd [13]: 0.9 L/kg | Ratio IC50 (Homo sapiens): 100 | half-life [14]: 2.5 h | clearance [15]: 4 mL/min/kg | AUC(0-inf) [16]: 32700 ng·h/mL | bioavailability [18]: 51% | bioavailability [19]: 26% | clearance [21]: 51 mL/min/kg | Cmax [22]: 6190 ng/mL | EC50 (Glucocorticoid receptor [2]): 120 nM | EC50 (Glucocorticoid receptor [24]): > 2000 nM | IC50 (Glucocorticoid receptor [3]): 2 nM
Compound: CC(C)(C[C@@](O)(Cc1cc2ccc(C#N)cc2[nH]1)C(F)(F)F)c1cc(S(C)(=O)=O)cc2c1OCC2
Activity (Mus musculus [8]): 8% | Activity (Mus musculus [9]): -8% | Activity (Mus musculus [10]): -29% | inhibition in vivo at 10 mg/kg (Mus musculus [11]): 62% | Activity (Mus musculus [12]): 6% | Activity (Mus musculus [17]): 11% | inhibition in vivo at 30 mg/kg (Mus musculus [20]): 45% | ED50 (Mus musculus [23]): < 3 mg/kg
